One experiment relates to Blood. Kind of experiment: Inhibition of LPS-induced TNFalpha production in human whole blood by immunoassay. In kind it is functional, tissue-based. Put shortly: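 Human whole blood from consenting volunteers, 988 µL aliquots, was mixed with compound in DMSO and LPS at a final 10 µg/mL, then incubated 6 h at 37 °C. Samples were chilled and spun, and plasma TNFα was measured by immunoassay. Percent inhibition was taken relative to LPS control after subtracting the unstimulated negative control. IC50 from N = 3–4.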

The subject of experiment [1] is Mus musculus. The experiment is described as follows: Inhibition of LPS-induced TNFalpha production in orally dosed mouse after 1 hr by ELISA. In kind it is functional. To be noted: po, read-out: ID50 (the source's name). The essentials:
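Mice fasted overnight (water allowed), then given compound orally as a suspension in 0.5% CMC at 10 mL/kg; controls received vehicle alone. 30 min later LPS in saline was injected i.v. at 0.45 mg/10 mL/kg; normal mice got saline. After 1 h, heparinised vena cava blood was spun and plasma TNFα measured by ELISA. % inhibition was taken against normal and control mice; ID50 derived. N = 5.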

Experiment [2] relates to Mus musculus. Kind of experiment: Inhibition of LPS-induced TNFalpha production in mouse at 50 mg/kg, po after 1 hr by ELISA. In kind it is functional. Put shortly: (§1)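 Mice were fasted overnight with water allowed. Compound was given orally as a suspension in 0.5% CMC at 10 mL/kg. After 30 min, LPS in saline was injected iv at 0.45 mg/10 mL/kg. Heparinized vena cava blood was drawn 1 h later and plasma TNFα measured by ELISA. Percent inhibition was taken versus vehicle/LPS control after subtracting normal mice. N = 5.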

Experiment [3] concerns Mus musculus. The experiment is described as follows: Inhibition of LPS-induced TNFalpha production in mouse at 20 mg/kg, po after 1 hr by ELISA. In kind it is functional. Put shortly:
as §1

`CC(=O)NCCCc1c[nH]c(-c2ccc(F)cc2)c1-c1ccncc1` came in with a 50% inhibitory concentration (IC50) in the experiment with Blood greater than 30 µM. For `C[S+]([O-])c1ccc(-c2nc(-c3ccc(F)cc3)c(-c3ccncc3)[nH]2)cc1` (configuration not stated) [SB-203580], in the experiment with Mus musculus [1], the ED50 amounted to 27.9 mg/kg. Also, in the experiment with Blood, the 50% inhibitory concentration (IC50) is 6.4 µM. Compound `NCCCc1c[nH]c(-c2ccc(F)cc2)c1-c1ccncc1` displayed an IC50 with Blood of 4.76 µM. The same measure, in the same setting: the result for `Fc1ccc(-c2[nH]cc(CCCN3CCCCC3)c2-c2ccncc2)cc1` reads 28.4 µM.

`CN(C)CCCc1c[nH]c(-c2ccc(F)cc2)c1-c1ccncc1` gave a half-maximal inhibitory concentration (IC50) in the experiment with Blood of 22.4 µM. Still for that read-out and setting: under `NCCCCc1c[nH]c(-c2ccc(F)cc2)c1-c1ccncc1` stands 13.8 µM. With `Fc1ccc(-c2[nH]cc(-c3ccncc3)c2-c2ccncc2)cc1`, the inhibition in vivo at 50 mg/kg with Mus musculus [2] was 24.5%. In the experiment with Blood, this compound returned an IC50 greater than 30 µM. Regarding `OC1(c2c[nH]c(-c3ccc(F)cc3)c2-c2ccncc2)CCNCC1`, the inhibition in vivo at 20 mg/kg in the experiment with Mus musculus [3] was -2.7%. The compound also displayed a concentration for half-maximal inhibition (IC50) in the experiment on Blood greater than 30 µM. As for `Fc1ccc(-c2[nH]cc(CCCN3CCOCC3)c2-c2ccncc2)cc1`, the half-inhibitory concentration (IC50) with Blood was greater than 30 µM. As for `Fc1ccc(-c2[nH]cc(C3=CCNCC3)c2-c2ccncc2)cc1`, the ED50 in the experiment on Mus musculus [1] was 5.98 mg/kg. The IC50 in the experiment with Blood worked out at 1.86 µM. For `CNCCCc1c[nH]c(-c2ccc(F)cc2)c1-c1ccncc1`, half-maximal inhibition in the experiment with Blood (IC50) required 14.7 µM. Same read-out and setting: under `Fc1ccc(-c2[nH]cc(CCCN3CCN(Cc4ccccc4)CC3)c2-c2ccncc2)cc1` stands greater than 30 µM; under `Fc1ccc(-c2[nH]cc(CCCN3CCNCC3)c2-c2ccncc2)cc1`, greater than 30 µM; under `Fc1ccc(-c2[nH]cc(CCCN3CCSCC3)c2-c2ccncc2)cc1`, greater than 30 µM. Turning to `Fc1ccc(-c2[nH]cc(C3CCNCC3)c2-c2ccncc2)cc1`, in the experiment with Mus musculus [1], the ED50 was 17.9 mg/kg. In the experiment with Blood, this compound displayed an IC50 of 2.98 µM. Take `CN1CCN(CCCc2c[nH]c(-c3ccc(F)cc3)c2-c2ccncc2)CC1`: the half-inhibitory concentration (IC50) in the experiment with Blood was greater than 30 µM.

In the experiment on Blood, `NCc1c[nH]c(-c2ccc(F)cc2)c1-c1ccncc1` returned an IC50 greater than 30 µM.
